Test results: ChEMBL document CHEMBL4422643, “Physalactone and 4β-Hydroxywithanolide E Isolated from Physalis peruviana Inhibit LPS-Induced Expression of COX-2 and iNOS Accompanied by Abatement of Akt and STAT1” (J Nat Prod, 2019)
The source made the active and inactive calls. The calls are words filed in the database; no cut-off is given here.

Experiments:
RAW264.7 [1] = experiment: Antiinflammatory activity against mouse RAW264.7 cells assessed as inhibition of LPS induced iNOS expression preincubated for 30 mins followed by LPS challenge and measured after 16 hrs by Western blot analysis; format: functional, cell-based
[2] = Effect on SAPK/JNK1/2 phosphorylation at T183/Y185 residues in mouse RAW264.7 cells at 40 uM measured after 30 mins by Western blot analysis; format: ADME, cell-based; settings: raw264.7, 0.5 h
RAW264.7 [3] = experiment: Antiinflammatory activity against mouse RAW264.7 cells assessed as inhibition of LPS induced COX2 expression preincubated for 30 mins followed by LPS challenge and measured after 16 hrs by Western blot analysis; format: functional, cell-based
[4] = target: T1, I-kappa-B kinase (Mus musculus) (UniProt Q60680+O88351+O88522); experiment: Effect on IKK-mediated IkappaBalpha degradation in LPS-stimulated mouse RAW264.7 cells at 40 uM preincubated for 30 mins followed by LPS-stimulation and measured after 10 mins by Western blot analysis; format: cell-based
Method in brief: (§1)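 RAW 264.7 cells were pretreated 30 min with compound (5 or 40 μM), then given LPS 1 μg/mL for several time points. Western blots of whole-cell lysates probed IκBα, total and Ser473-phospho Akt, and total and Tyr701-phospho STAT1, with GAPDH as loading reference. Detection used HRP chemiluminescence.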

RAW264.7 [5] = experiment: Antiinflammatory activity against mouse RAW264.7 cells assessed as inhibition of LPS-induced nitric oxide production by measuring nitrite levels at 50 uM preincubated for 30 mins followed by LPS challenge and measured after 16 hrs by Griess assay (reference value: 32.4 +/- 0.9 uM); format: functional
RAW264.7 [6] = experiment: Effect on total STAT1 expression in LPS-stimulated mouse RAW264.7 cells at 40 uM preincubated for 30 mins followed by LPS-stimulation and measured up to 240 mins by Western blot analysis; format: ADME, cell-based; settings: raw264.7, 4 h; method in brief: as §1
RAW264.7 [7] = experiment: Antiinflammatory activity against mouse RAW264.7 cells assessed as inhibition of LPS induced iNOS expression at 50 uM preincubated for 30 mins followed by LPS challenge and measured after 16 hrs by Western blot analysis; format: functional, cell-based
Method in brief: (§2)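 RAW 264.7 cells in DMEM with 10% heat-inactivated FBS and penicillin/streptomycin at 37 °C, 5% CO2. Cells were pretreated 30 min at 50 μM, then given LPS 1 μg/mL for 16 h. iNOS and COX-2 protein were detected by Western blot (8–12% SDS-PAGE, PVDF, HRP secondary, chemiluminescence imaging), with equal total protein loaded by Bradford assay. n = 3.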

RAW264.7 [8] = experiment: Antiinflammatory activity against mouse RAW264.7 cells assessed as inhibition of LPS induced COX2 mRNA expression preincubated for 30 mins followed by LPS challenge and measured after 3 to 12 hrs by SYBR green dye based qRT-PCR analysis; format: functional, cell-based
Method in brief: (§3)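 RAW 264.7 cells were pretreated 30 min, then given LPS 1 μg/mL for 3, 6, 9 or 12 h. Total RNA went to qRT-PCR with SYBR Green for Nos2/Ptgs2. Values were normalized to β-actin by 2^−ΔΔCT and expressed as fold change versus unstimulated cells. n = 3; means ± SD; significance versus LPS-only at p < 0.05.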

[9] = target: T2, Signal transducer and activator of transcription 1 (Mus musculus) (UniProt P42225); experiment: Inhibition of LPS-induced STAT1 phosphorylation at Y701 residue in mouse RAW264.7 cells at 40 uM preincubated for 30 mins followed by LPS-stimulation and measured up to 240 mins by Western blot analysis; format: cell-based; method in brief: as §1
T2 sequence (whole entry): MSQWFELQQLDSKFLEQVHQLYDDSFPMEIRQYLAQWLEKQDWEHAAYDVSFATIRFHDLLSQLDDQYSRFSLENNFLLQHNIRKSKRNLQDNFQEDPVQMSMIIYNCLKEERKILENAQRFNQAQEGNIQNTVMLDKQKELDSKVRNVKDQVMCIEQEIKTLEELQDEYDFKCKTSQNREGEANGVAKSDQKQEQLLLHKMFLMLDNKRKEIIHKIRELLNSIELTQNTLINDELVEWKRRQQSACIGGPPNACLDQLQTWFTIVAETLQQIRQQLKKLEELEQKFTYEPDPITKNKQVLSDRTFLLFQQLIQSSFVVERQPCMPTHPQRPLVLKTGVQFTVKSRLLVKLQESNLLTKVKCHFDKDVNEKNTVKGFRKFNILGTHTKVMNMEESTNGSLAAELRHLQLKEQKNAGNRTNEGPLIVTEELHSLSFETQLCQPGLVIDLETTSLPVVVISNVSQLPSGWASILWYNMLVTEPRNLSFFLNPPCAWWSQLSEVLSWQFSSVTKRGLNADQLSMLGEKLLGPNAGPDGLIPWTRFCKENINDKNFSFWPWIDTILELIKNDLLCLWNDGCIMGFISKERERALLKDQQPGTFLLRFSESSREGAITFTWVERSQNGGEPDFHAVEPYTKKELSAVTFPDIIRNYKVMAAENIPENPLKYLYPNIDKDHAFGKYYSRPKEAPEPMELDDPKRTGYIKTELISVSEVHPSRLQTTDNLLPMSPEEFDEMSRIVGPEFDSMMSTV

[10] = target: T1, I-kappa-B kinase (Mus musculus); experiment: Effect on IKK-mediated IkappaBalpha degradation in LPS-stimulated mouse RAW264.7 cells assessed as IkappaBalpha recovery at 40 uM preincubated for 30 mins followed by LPS-stimulation and measured after 20 to 240 mins by Western blot analysis; format: cell-based; method in brief: as §1
RAW264.7 [11] = experiment: Antiinflammatory activity against mouse RAW264.7 cells assessed as inhibition of LPS-induced nitric oxide production preincubated for 30 mins followed by LPS challenge and measured after 18 hrs by Griess assay; format: functional, cell-based
Method in brief: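 Macrophages (RAW 264.7, 5 × 10^5/well, 24 h settle) were pretreated 30 min in phenol-red-free medium at 0.128–5.0 or 1.0–40 μM, then given LPS 1 μg/mL for 18 h. Culture-supernatant nitrite was read by Griess reaction, and an IC50 was estimated from the concentration–response. n = 3.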

RAW264.7 [12] = experiment: Antiinflammatory activity against mouse RAW264.7 cells assessed as inhibition of LPS induced COX2 expression at 50 uM preincubated for 30 mins followed by LPS challenge and measured after 16 hrs by Western blot analysis; format: functional, cell-based; method in brief: as §2
RAW264.7 [13] = experiment: Antiinflammatory activity against mouse RAW264.7 cells assessed as inhibition of LPS induced iNOS mRNA expression preincubated for 30 mins followed by LPS challenge and measured after 3 to 12 hrs by SYBR green dye based qRT-PCR analysis; format: functional, cell-based; method in brief: as §3
[14] = target: RAC-alpha serine/threonine-protein kinase (Mus musculus) (UniProt P31750); experiment: Inhibition of LPS-induced AKT phosphorylation at S473 residue in mouse RAW264.7 cells at 40 uM preincubated for 30 mins followed by LPS-stimulation and measured up to 240 mins by Western blot analysis; format: cell-based; method in brief: as §1
Chain of RAC-alpha serine/threonine-protein kinase (Mus musculus) (P31750 whole entry): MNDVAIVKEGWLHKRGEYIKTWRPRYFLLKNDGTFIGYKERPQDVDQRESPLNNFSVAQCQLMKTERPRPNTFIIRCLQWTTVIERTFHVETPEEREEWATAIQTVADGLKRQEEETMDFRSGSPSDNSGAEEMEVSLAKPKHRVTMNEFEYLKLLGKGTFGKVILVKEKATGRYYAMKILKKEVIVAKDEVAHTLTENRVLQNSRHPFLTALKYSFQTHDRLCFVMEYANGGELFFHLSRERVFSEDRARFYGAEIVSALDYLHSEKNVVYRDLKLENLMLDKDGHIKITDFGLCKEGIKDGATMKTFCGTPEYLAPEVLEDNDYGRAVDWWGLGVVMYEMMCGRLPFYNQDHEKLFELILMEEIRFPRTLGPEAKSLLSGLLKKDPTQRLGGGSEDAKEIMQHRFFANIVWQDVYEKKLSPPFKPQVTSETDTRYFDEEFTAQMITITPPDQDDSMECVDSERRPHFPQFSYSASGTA

RAW264.7 [15] = experiment: Effect on total AKT expression in LPS-stimulated mouse RAW264.7 cells at 40 uM preincubated for 30 mins followed by LPS-stimulation and measured up to 240 mins by Western blot analysis; format: ADME, cell-based; settings: raw264.7, 4 h; method in brief: as §1
[16] = target: RAC-alpha serine/threonine-protein kinase (Mus musculus) (UniProt P31750); experiment: Inhibition of LPS-induced AKT phosphorylation at S473 residue in mouse RAW264.7 cells at 5 uM preincubated for 30 mins followed by LPS-stimulation and measured up to 240 mins by Western blot analysis; format: cell-based; method in brief: as §1
[17] = target: T1, I-kappa-B kinase (Mus musculus); experiment: Effect on IKK-mediated IkappaBalpha degradation in LPS-stimulated mouse RAW264.7 cells assessed as IkappaBalpha recovery at 5 uM preincubated for 30 mins followed by LPS-stimulation and measured after 20 to 240 mins by Western blot analysis; format: cell-based; method in brief: as §1
RAW264.7 [18] = experiment: Effect on total AKT expression in LPS-stimulated mouse RAW264.7 cells at 5 uM preincubated for 30 mins followed by LPS-stimulation and measured up to 240 mins by Western blot analysis; format: ADME, cell-based; settings: raw264.7, 4 h; method in brief: as §1
[19] = target: T2, Signal transducer and activator of transcription 1 (Mus musculus); experiment: Inhibition of LPS-induced STAT1 phosphorylation at Y701 residue in mouse RAW264.7 cells at 5 uM preincubated for 30 mins followed by LPS-stimulation and measured up to 240 mins by Western blot analysis; format: cell-based; method in brief: as §1
[20] = Effect on SAPK/JNK1/2 phosphorylation at T183/Y185 residues in mouse RAW264.7 cells at 5 uM measured after 30 mins by Western blot analysis; format: ADME, cell-based; settings: raw264.7, 0.5 h
[21] = target: T1, I-kappa-B kinase (Mus musculus); experiment: Effect on IKK-mediated IkappaBalpha degradation in LPS-stimulated mouse RAW264.7 cells at 5 uM preincubated for 30 mins followed by LPS-stimulation and measured after 10 mins by Western blot analysis; format: cell-based; method in brief: as §1
RAW264.7 [22] = experiment: Effect on total STAT1 expression in LPS-stimulated mouse RAW264.7 cells at 5 uM preincubated for 30 mins followed by LPS-stimulation and measured up to 240 mins by Western blot analysis; format: ADME, cell-based; settings: raw264.7, 4 h; method in brief: as §1

Structure (SMILES) | inhibition (RAW264.7 [1]) | inhibition (RAW264.7 [3]) | Activity (RAW264.7 [5]) [µM] | inhibition (RAW264.7 [7]) | inhibition (RAW264.7 [8]) | IC50 (RAW264.7 [11]) [µM] | inhibition (RAW264.7 [12]) | inhibition (RAW264.7 [13]) | also measured
CO[C@H]1CC(=O)[C@]2(C)[C@H]3CC[C@]4(C)[C@](O)([C@@](C)(O)[C@H]5CC(C)=C(C)C(=O)O5)CC[C@@]4(O)[C@@H]3C[C@H]3O[C@]32[C@H]1O | Dose-dependent effect | Dose-dependent effect | 1.1 | Active | Dose-dependent effect | 13.8 | Active | Dose-dependent effect | Activity [2]: Not Active; Activity [4]: inactive; Activity (RAW264.7 [6]): Non-Toxic; inhibition [9]: Active; Activity [10]: inactive; inhibition [14]: Active; Activity (RAW264.7 [15]): Non-Toxic
CC1=C(C)C(=O)O[C@@H]([C@](C)(O)[C@]2(O)CC[C@@]3(O)[C@@H]4C[C@H]5O[C@]56[C@@H](O)C=CC(=O)[C@]6(C)[C@H]4CC[C@]23C)C1 | Dose-dependent effect | Dose-dependent effect | 0.9 | Active | Dose-dependent effect | 1.8 | Active | Dose-dependent effect | inhibition [16]: Active; Activity [17]: inactive; Activity (RAW264.7 [18]): Non-Toxic; inhibition [19]: Active; Activity [20]: Not Active; Activity [21]: inactive; Activity (RAW264.7 [22]): Non-Toxic
